The source of these data is ChEMBL document CHEMBL3853291, “Polycyclic Polyprenylated Derivatives from Hypericum uralum: Neuroprotective Effects and Antidepressant-like Activity of Uralodin A” (2016).

Test [1] relates to PC-12. The experiment in a line: Neuroprotective activity against corticosterone-induced cell injury in rat PC12 cells assessed as cell viability at 3 uM after 48 hrs by MTT assay (reference value: 55.6 +/- 0.87%). The class given is functional. Conditions: PC-12, 48 h, read-out: Activity.
Test [2] has as its system PC-12. The experiment in a line: Neuroprotective activity against corticosterone-induced cell injury in rat PC12 cells assessed as cell viability at 0.3 uM after 48 hrs by MTT assay (reference value: 55.6 +/- 0.87%). The class given is functional. Conditions: PC-12, 48 h, read-out: Activity. A general note: Tetrazolium dyes change colour on reduction, which living cells bring about.

Test [3] relates to PC-12. Description: Neuroprotective activity against corticosterone-induced cell injury in rat PC12 cells assessed as cell viability at 10 uM after 48 hrs by MTT assay (reference value: 55.6 +/- 0.87%). Type of test: functional. Conditions: PC-12, 48 h, read-out: Activity.
For test [4], the system named is PC-12. The experiment in a line: Neuroprotective activity against corticosterone-induced cell injury in rat PC12 cells assessed as cell viability at 1 uM after 48 hrs by MTT assay (reference value: 55.6 +/- 0.87%). The class given is functional. Conditions: PC-12, 48 h, read-out: Activity.
Test [5] relates to PC-12. Description: Neuroprotective activity against corticosterone-induced cell injury in rat PC12 cells assessed as cell viability at 0.1 uM after 48 hrs by MTT assay (reference value: 55.6 +/- 0.87%). Type of test: functional. Conditions: PC-12, 48 h, read-out: Activity.
The nature of test [6]: Antidepressant-like activity in LPS-induced ICR mouse assessed as decrease in immobility time at 26 mg/kg, ig qd for 5 days followed by LPS stimulation on 5th day injected 30 mins post last dose measured 24 hrs after stimulation monitored for last 4 mins by forced swim test relative to control. Also noted: scale not given: the % may be the effect or the level left. The class given is functional, organism-based. The gist of the method: (§1)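 Male ICR mice (18−22 g), n = 12 per group. Dosed intragastrically once daily for 5 days as a suspension in 0.03% CMC-Na. On day 5, LPS 0.5 mg/kg i.p. was given 30 min after dosing. Tests were run 24 h after LPS. FST used a 20 × 14 cm cylinder with 10 cm water at 25 ± 1 °C, 6 min swim. TST suspended mice 50 cm high by the tail tape for 6 min. Immobility was scored over the last 4 min.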

The nature of test [7]: Antidepressant-like activity in LPS-induced ICR mouse assessed as decrease in immobility time at 13 mg/kg, ig qd for 5 days followed by LPS stimulation on 5th day injected 30 mins post last dose measured 24 hrs after stimulation monitored for last 4 mins by tail suspension test relative to control. The class given is functional, organism-based. Also noted: scale not given: the % may be the effect or the level left. The gist of the method:
as §1

Test [8] is described as follows: Antidepressant-like activity in LPS-induced ICR mouse assessed as decrease in immobility time at 13 mg/kg, ig qd for 5 days followed by LPS stimulation on 5th day injected 30 mins post last dose measured 24 hrs after stimulation monitored for last 4 mins by forced swim test relative to control. Type of test: functional, organism-based. Also noted: scale not given: the % may be the effect or the level left. In a few lines:
as §1

Test [9] in a line: Antidepressant-like activity in LPS-induced ICR mouse assessed as decrease in immobility time at 26 mg/kg, ig qd for 5 days followed by LPS stimulation on 5th day injected 30 mins post last dose measured 24 hrs after stimulation monitored for last 4 mins by tail suspension relative to control. Type of test: functional, organism-based. Also noted: scale not given: the % may be the effect or the level left. In a few lines: as §1

A short description of test [10]: Antidepressant-like activity in LPS-induced ICR mouse assessed as decrease in immobility time at 25 mg/kg, ig qd for 5 days followed by LPS stimulation on 5th day injected 30 mins post last dose measured 24 hrs after stimulation monitored for last 4 mins by tail suspension test relative to control. The class given is functional, organism-based. Also noted: scale not given: the % may be the effect or the level left. The gist of the method: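 Male ICR mice (18−22 g), n = 12 per group, given drug in 0.03% CMC-Na intragastrically once daily for 5 days. LPS 0.5 mg/kg i.p. 30 min after the last dose, with the test 24 h later. Mice visually and acoustically isolated, taped ~1 cm from the tail tip, hung 50 cm above the floor for 6 min. Passive motionless hanging timed over the last 4 min; mean ± SD.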

The nature of test [11]: Antidepressant-like activity in LPS-induced ICR mouse assessed as decrease in immobility time at 25 mg/kg, ig qd for 5 days followed by LPS stimulation on 5th day injected 30 mins post last dose measured 24 hrs after stimulation monitored for last 4 mins by forced swim test relative to control. The class given is functional, organism-based. Also noted: scale not given: the % may be the effect or the level left. In a few lines: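 Male ICR mice (18−22 g), 12 per group. Drug suspended in 0.03% CMC-Na and given intragastrically once daily for 5 days. LPS 0.5 mg/kg i.p. 30 min after the day-5 dose, with testing 24 h later. Mice swim 6 min at 25 ± 1 °C in a cylinder (20 cm high, 14 cm diameter, 10 cm water). Floating immobility scored over the last 4 min; mean ± SD.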

Turning to `CC(C)=CCC[C@]1(C)[C@@H](CC=C(C)C)C[C@@]2(CC=C(C)C)C(=O)[C@]1(C(=O)c1ccccc1)C(=O)C1=C2O[C@@H](C(C)(C)O)C1`, the viability at 3 µM in the test on PC-12 [1] was 72.9%. Moreover, in the test on PC-12 [2], the viability at 0.3 µM came to 56.6%. In addition, the viability at 10 µM with PC-12 [3] was determined as 75.9%. In addition, the viability at 1 µM with PC-12 [4] is 74.7%. Moreover, in the test with PC-12 [5], the viability at 0.1 µM was 55.6%.
On to `CC(C)=CCC[C@]1(C)[C@@H](CC=C(C)C)C[C@]2(CC=C(C)C)C(=O)C3=C(OC(C)(C)[C@@H](O)C3)[C@@]1(C(=O)c1ccccc1)C2=O`, for which the viability at 3 µM in the test on PC-12 [1] is 69%. In addition, the viability at 0.3 µM with PC-12 [2] came to 80.8%. The viability at 10 µM in the test with PC-12 [3] amounted to 65.9%. Besides, the viability at 1 µM in the test on PC-12 [4] came out at 77.6%. Moreover, the viability at 0.1 µM in the test with PC-12 [5] was 70%.
With `CC(C)=CCC[C@]1(C)[C@@H](CC=C(C)C)C[C@@]2(CC=C(C)C)C(=O)[C@]1(C(=O)c1ccccc1)C(=O)C1=C2O[C@H](C(C)(C)O)C1`, the viability at 3 µM in the test on PC-12 [1] was 74.4%. For the same compound, in the test with PC-12 [2], the viability at 0.3 µM was 77.7%. For the same compound, the viability at 10 µM in the test with PC-12 [3] was 57%. The viability at 1 µM in the test with PC-12 [4] amounted to 72.2%. Besides, in the test on PC-12 [5], the viability at 0.1 µM came to 69.9%.
Taken in the same sequence, the figures for `CC(C)=CCC1=C2O[C@H](C(C)(C)O)CC[C@]3(C)[C@@H](C[C@H](O)C(C)(C)O)C[C@](CC=C(C)C)(C1=O)C(=O)[C@]23C(=O)C(C)C` were 90.7%, 84.4%, 72.9%, 93.5% and 91.7%.
In the same order, the values of `CC(C)=CCC[C@]1(C)[C@@H](CC=C(C)C)C[C@]2(C[C@H](O)C(C)(C)O)C(=O)C(C(=O)C(C)C)=C3O[C@H](C(C)(C)O)C[C@@]31C2=O` are 76.5%, 80%, 71.5%, 81.1% and 72.3%.
In the same order, the values of `CC(C)=CCC[C@]1(C)[C@@H](CC=C(C)C)C[C@]2(CC=C(C)C)C(=O)C3=C(OC(C)(C)[C@H](O)C3)[C@@]1(C(=O)c1ccccc1)C2=O` are 82.2%, 86.8%, 68.9%, 86.3% and 78.6%.
In the case of `CC(C)=CCC1=C2O[C@H](C(C)(C)O)CC[C@]3(C)[C@@H](CC=C(C)C)C[C@](CC=C(C)C)(C1=O)C(=O)[C@]23C(=O)c1ccccc1`, the viability at 3 µM with PC-12 [1] was 81.6%. In addition, the viability at 0.3 µM with PC-12 [2] was found to be 82.7%. Moreover, the viability at 10 µM in the test on PC-12 [3] was determined as 84.2%. Further, in the test on PC-12 [4], the viability at 1 µM stood at 83.5%. Moreover, the viability at 0.1 µM in the test on PC-12 [5] amounted to 83.4%.
In the same order, the values of `CC(C)=CCC[C@]1(C)[C@@H](CC=C(C)C)C[C@]2(CC=C(C)C)C(=O)C(C(=O)c3ccccc3)=C3O[C@H](C(C)(C)O)C[C@@]31C2=O` are 81.1%, 81.8%, 74.1%, 76.6% and 76.7%.
Taken in the same sequence, the figures for `CC(C)=CCC[C@]1(C)[C@@H](CC=C(C)C)C[C@]23C[C@H](C(C)(C)O)OC2=C(CC=C(C)C)C(=O)[C@@]1(C(=O)c1ccccc1)C3=O` were 78%, 72.8%, 86.6%, 68.1% and 82.9%.
In the same order, the values of `CC(C)=CCC[C@]1(C)[C@@H](CC=C(C)C)C[C@]23C[C@@H](C(C)(C)O)OC2=C(CC=C(C)C)C(=O)[C@@]1(C(=O)C(C)C)C3=O` are 77.7%, 79.9%, 85.2%, 79.7% and 77.2%.
As for `CC(C)=CCC[C@]1(C)[C@@H](CC=C(C)C)C[C@]23C[C@@H](C(C)(C)O)OC2=C(CC=C(C)C)C(=O)[C@@]1(C(=O)c1ccccc1)C3=O`, the viability at 3 µM in the test with PC-12 [1] was 90.2%. In the test with PC-12 [2], the viability at 0.3 µM was found to be 87.1%. Further, the Activity in [6] stood at 28.1%; in [7], 6.6%; in test [8] it was 21.4%; in [9], 12.6%. In addition, in the test with PC-12 [3], the viability at 10 µM came to 85.3%. The viability at 1 µM in the test on PC-12 [4] turned out to be 85.9%. Further, the viability at 0.1 µM in the test on PC-12 [5] stood at 85.7%.
Turning to `CC(C)=CCC1=C2O[C@H](C(C)(C)O)CC[C@]3(C)[C@@H](CC=C(C)C)C[C@](C[C@H](O)C(C)(C)O)(C1=O)C(=O)[C@]23C(=O)c1ccccc1`, in the test with PC-12 [1], the viability at 3 µM was found to be 59.7%. The viability at 0.3 µM in the test on PC-12 [2] was 57.5%. Moreover, the viability at 10 µM in the test with PC-12 [3] is 53.2%. Further, the viability at 1 µM in the test on PC-12 [4] is 65%. Also, the viability at 0.1 µM in the test on PC-12 [5] was found to be 55.9%.
For the compound `CNCCC(Oc1ccc(C(F)(F)F)cc1)c1ccccc1` (stereo unspecified) [FLUOXETINE], the Activity in test [10] worked out at 23.1%; in test [11], 33.7%. Moreover, the viability at 3 µM in the test on PC-12 [1] stood at 59.1%. Besides, in the test on PC-12 [2], the viability at 0.3 µM is 66.2%. For the same compound, the viability at 10 µM with PC-12 [3] was determined as 69.6%. For the same compound, the viability at 1 µM with PC-12 [4] worked out at 70.1%. The viability at 0.1 µM in the test on PC-12 [5] was 77.7%.
Take `CC(C)=CCC[C@]1(C)[C@@H](CC=C(C)C)C[C@]2(CC=C(C)C)C(=O)C3=C(OC(C)(C)[C@H](O)C3)[C@@]1(C(=O)C(C)C)C2=O`: the viability at 3 µM in the test on PC-12 [1] is 91.5%. For the same compound, in the test on PC-12 [2], the viability at 0.3 µM worked out at 61.4%. For the same compound, the viability at 10 µM in the test with PC-12 [3] turned out to be 75.1%. Also, the viability at 1 µM with PC-12 [4] was 81.8%. Besides, the viability at 0.1 µM in the test on PC-12 [5] was 80.3%.
As for `CC(C)=CCC[C@]1(C)[C@H](CC=C(C)C)C[C@]2(CC=C(C)C)C(=O)C(C(=O)C(C)C)=C3O[C@@H](C(C)(C)O)C[C@@]31C2=O`, the viability at 3 µM with PC-12 [1] came out at 63.8%. In addition, the viability at 0.3 µM in the test on PC-12 [2] is 68.1%. For the same compound, the viability at 10 µM in the test with PC-12 [3] was 61%. The viability at 1 µM in the test with PC-12 [4] worked out at 77%. The viability at 0.1 µM with PC-12 [5] turned out to be 80.9%.
Taken in the same sequence, the figures for `CC(C)=CCC[C@]1(C)[C@@H](CC=C(C)C)C[C@]2(CC=C(C)C)C(=O)C(C(=O)c3ccccc3)=C3O[C@@H](C(C)(C)O)C[C@@]31C2=O` were 77.7%, 72.9%, 68.1%, 78.5% and 78.6%.
In the same order, the values of `CC(C)=CCC[C@]1(C)[C@@H](CC=C(C)C)C[C@]2(C[C@H](O)C(C)(C)O)C(=O)C3=C(OC(C)(C)[C@@H](O)C3)[C@@]1(C(=O)c1ccccc1)C2=O` are 72.5%, 77.7%, 80.9%, 78.5% and 77.9%.
